HSF1 inhib – HSF1 inhibition | NIH3T3-HGL HSE-luciferase, MG132-induced, luminescence 8 h; stronger effect = lower value | activity change, negative = inhibition, % at 7.5 µM (by protocol) | hit rate 0.77% among 300,000 | AID 2098;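 active = more than half of replicate wells show activity change below -50%, luminescence cut by over half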;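 also: luciferase reports HSF-1 transcriptional activity via heat shock element; 0% = median of DMSO wells and -100% = zero luminescence signal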
PHOSPHO1 block – inhibitors of human PHOSPHO1 phosphatase; recombinant PHOSPHO1, absorbance phosphatase assay; Q8TCT1; inhibition, % at 13.3 µM; hit rate 1.1% among 290,000; in the data active = inhibition above about 60%
HSF1 activator – increases HSF-1 driven luciferase reporter signal | NIH3T3-HGL HSF-1 luciferase reporter, MG132, 8 h; 100% = twice DMSO control signal | activation, % at 9 µM | hit rate 1.7% among 300,000 | AID 504408;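 active = mean replicate activation of at least 50% with a set share of replicates each reaching 50%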;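 also: 0% = median of the neutral control wells and 100% = twice that signal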
Lipid droplet – hepatic lipid droplet formation modulation; AML12 mouse hepatocytes, oleate lipid droplets, BODIPY imaging; inhibition, % at 6.5 µM; hit rate 0.4% among 240,000;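 active = lipid droplet intensity inhibited by at least 50%, with more than 500 cells counted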
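Material – AML12 mouse liver cells · Also added – oleate loading, 100 µM · Compound dosing – 6.5 µM single-point dosing · Times – overnight treatment with compound plus oleate · Measured by – fluorescence imaging, 20x objective, two fields per well · Read-out – percent inhibition of filter-corrected integrated lipid droplet intensity per well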
CHT inh – human CHT choline transport inhibition; Q9GZV3; AID 488975; B-score at 10 µM; hit rate 0.86% among 310,000; CHT-expressing cells, membrane potential dye, choline response; stronger effect = lower value;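 active = B-score over 3 SD under the library average, and starting fluorescence ratio not unusually high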;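 also: choline stimulus applied at its EC90 after an EC20 pre-addition; B-score computed on integrated fluorescence ratio after choline addition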
Target sequence (Q9GZV3 whole entry, looked up): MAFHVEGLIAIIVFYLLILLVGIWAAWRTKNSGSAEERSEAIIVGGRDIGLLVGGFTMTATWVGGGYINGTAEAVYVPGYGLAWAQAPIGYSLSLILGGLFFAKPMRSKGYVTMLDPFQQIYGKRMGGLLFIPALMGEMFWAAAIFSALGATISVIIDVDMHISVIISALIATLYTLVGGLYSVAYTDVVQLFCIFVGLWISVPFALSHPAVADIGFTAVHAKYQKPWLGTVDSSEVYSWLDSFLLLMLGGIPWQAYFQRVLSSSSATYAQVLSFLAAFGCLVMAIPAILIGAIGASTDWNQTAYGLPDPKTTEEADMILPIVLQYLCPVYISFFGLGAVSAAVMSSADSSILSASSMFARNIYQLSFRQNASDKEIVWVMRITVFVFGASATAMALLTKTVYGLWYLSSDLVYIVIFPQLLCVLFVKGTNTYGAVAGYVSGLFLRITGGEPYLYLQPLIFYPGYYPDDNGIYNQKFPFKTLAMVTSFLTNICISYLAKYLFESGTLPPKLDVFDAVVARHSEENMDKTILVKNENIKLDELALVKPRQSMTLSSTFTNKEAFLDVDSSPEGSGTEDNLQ
CHT PAM – human CHT allosteric activation. Q9GZV3. CHT-expressing cells, membrane potential dye, choline EC20; stronger effect = higher value; LV-AA mutant CHT in HEK293 cells. B-score at 10 µM. hit rate 0.49% among 310,000. AID 488977;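 active = initial fluorescence not abnormally high and integrated response B-score, plate-corrected, over 3 SD above library mean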
Numbers without * were called inactive; i = inactive; nt = no result given. This is a sample that favours compounds with a hit; in the whole collection about 4.9% have one here.

SMILES	HSF1 inhib	PHOSPHO1 block	HSF1 activator	Lipid droplet	CHT inh	CHT PAM
O=C(N/N=C/c1ccccc1Cl)c1n[nH]c2c1CCCC2	-67*	9	-72	-5	i	i
O=S(=O)(CCN1CCOCC1)c1ccc(OC(F)(F)F)cc1	3	nt	25	nt	i	i
CCCCN(C)C(=O)CCC(=O)Nc1ccc2nc(N3CCN(C)CC3)cc(C)c2c1	-70*	-12	-76	-3	i	i
O=C(O)CC(CC(=O)Nc1nncs1)c1ccccc1 (configuration not stated)	-5	-12	2	7	i	i
Oc1ccc(CNc2ccccc2F)c2cccnc12	-33	97*	-27	nt	i	i
Cc1ccc(F)cc1NC(=O)CSc1nc(Nc2ccccc2)nc(N2CCOCC2)n1	16	18	29	-25	i	i
Cc1ccc(-c2ccc(/C=N\NC(=O)C3C(=O)NCC3c3ccccc3)o2)cc1Cl (configuration not stated)	9	60*	10	-33	i	i
Cc1ccc2[nH]c(=O)c(CN(Cc3cccs3)C(=S)NCC3CCCO3)cc2c1 (configuration not stated)	-35	11	-52	-3	i	i
COc1ccc(OC)c(C2Nc3ccccc3NC3=C2C(=O)CC(C)(C)C3)c1 (configuration not stated)	0	14	1	-8	i	i
Nc1ccc(Cl)c(S(=O)(=O)Nc2cccc(Cl)c2)c1	4	-20	14	10	-8.9*	i
COc1ccc(-n2c(SCC(=O)N/N=C/c3ccccc3OCC(=O)O)nc3ccccc3c2=O)cc1	4	42	6	22	i	i
COc1ccc(C(=S)Nc2ccc(N(C)C)cc2)cc1	29	28	60*	0	i	i
CC(CN1CCOCC1)OC(=O)c1ccccc1 (configuration not stated)	-6	10	-12	3	i	i
Clc1ccc(CO/N=C2\CCCc3nonc32)cc1	17	0	33	20	i	i
c1ccc(CN(CC2=NCCN2)c2ccccc2)cc1	0	6	7	11	i	i
CCOc1ccc2nc(C)cc(Nc3ccc4c(c3)OCCO4)c2c1	6	30	27	nt	i	i
Cc1cc(C(=O)C(=O)N(C)C)c(C)n1-c1ccc(Cl)cc1	-14	36	4	0	i	i
O=C(Cn1nc(C(F)F)cc1C(F)F)NNC(=S)Nc1ccc(Cl)cc1	6	100*	8	1	i	i
Cc1ccc(Cn2cccc(NC(=O)NC3CCCCC3)c2=O)cc1	5	66*	25	nt	i	i
S=c1[nH]nc(CSc2nc3ccccc3s2)o1	-8	105*	1	nt	i	i
COc1cc(C2NC(=O)NC(C)=C2C(=O)OC2CCCCC2)cc(Cl)c1O (configuration not stated)	38	34	62*	1	i	i
Cc1ccc(S(=O)(=O)NNc2ccccc2)c(C)c1	nt	76*	nt	29	i	i
CC1(C)Cc2nc3[nH]c(=S)n(-c4ccccc4)c(=O)c3cc2CO1	-62*	nt	-72	nt	i	i
COc1ccc(-n2c(=S)[nH]c3cc(C(=O)Nc4cc(OC)c(OC)c(OC)c4)ccc3c2=O)c(OC)c1	3	44	5	2	i	i
COc1cccc(NC(=S)N(CCCN2CCN(C)CC2)Cc2ccco2)c1	21	9	61*	2	i	i
SMILES	HSF1 inhib	PHOSPHO1 block	HSF1 activator	Lipid droplet	CHT inh	CHT PAM
S=c1[nH]nc(-c2ccccn2)n1/N=C/c1ccc(-c2ccccc2Br)o1	-7	62*	-5	-12	nt	nt
CCCSc1nnc(N)s1	-3	12	-2	2	i	i
COc1ccc(-n2ncc3c2CC(C)(C)CC3NC(=O)c2cn[nH]c2)cc1 (configuration not stated)	-4	36	-2	30	i	i
CC1C(=O)OC2C1CCC1(C)CCC(=O)C(C)C21 (configuration not stated)	3	46	-8	20	i	i
COCCOC(=O)C1=C(C)NC(=O)NC1c1ccc(OC(=O)c2ccco2)c(OC)c1 (configuration not stated)	0	-37	-12	-3	i	i
COC(=O)C1(Cc2cc(-c3ccc([N+](=O)[O-])cc3)no2)CCN(C(=O)OC(C)(C)C)CC1	0	nt	10	nt	i	i
CN(C(=O)/C=C/c1ccc(F)cc1)C1CCCCC1	46	nt	61*	nt	i	i
COc1cc(C(=O)NCCC2=CCCCC2)cc(OC)c1OC	14	-10	-5	nt	i	i
Cc1cc(C)nc(NC(=O)COc2cc(Cl)cc(Cl)c2)n1	-71*	6	-77	10	i	i
CN1CCc2c(sc(NC(=O)c3ccc(S(=O)(=O)N4CCCC4)cc3)c2C(N)=O)C1	-5	28	-1	0	i	i
Cc1ccnc(SCc2cc(=O)c(OC(=O)c3ccccc3)co2)n1	2	-17	-8	19	i	i
O=C(Cc1ccc(F)cc1)NCc1cccnc1	-4	39	19	9	i	i
CCN(CCCNC(=O)C1CCN(C(=O)c2cc3sccc3n2C)CC1)Cc1ccccc1	-4	24	12	-15	i	i
O=C(O)c1ccc(CN2C(=O)c3cccc4c([N+](=O)[O-])ccc(c34)C2=O)cc1	-83*	27	-82	-7	nt	nt
O=c1[nH]cc(S(=O)(=O)c2ccccc2)[nH]1	-51*	28	-60	8	i	i
O=C1CSC(c2ccccc2Br)N1c1ccc(Cl)cn1 (configuration not stated)	-11	-16	-27	9	i	i
COc1ccc(NC(=S)Nc2ccc(F)cc2)c(OC)c1	-52*	nt	-61	nt	i	i
Nc1ccc(NC(=O)c2ccco2)c(Cl)c1	18	24	56*	-4	i	i
Cc1c(NC(=O)C(C)N2CC(C)OC(C)C2)c(=O)n(-c2ccccc2)n1C (configuration not stated)	16	-18	60*	2	i	i
CNC(=O)CN1C(=O)NC(Cc2c[nH]c3ccccc23)C1=O (configuration not stated)	19	29	46	-16	i	i
Cc1cc(C)n(-c2cc(=O)n(C)c(=O)n2C)n1	17	-20	67*	nt	i	i

Bioassay records deposited in PubChem BioAssay by several laboratories.
